Assay results collected from several papers.
Target: Phosphatidylinositol 4-phosphate 3-kinase C2 domain-containing subunit alpha (PIK3C2A, Homo sapiens, UniProt O00443)
Action: inhibitor

| SMILES | assay | conditions | endpoint | value |
| --- | --- | --- | --- | --- |
| Cc1cc(NC(=O)c2cccc3cc(-c4cccc5[nH]nc(N)c45)ccc23)ccc1F | enzyme activity | 0.1 µM | activity vs control | 108% |
| CC(C)CCn1c(SCC(=O)Nc2ccccc2C(F)(F)F)nc2nccnc2c1=O | enzyme activity | 10 µM | inhibition | 84% |
| Cc1ccc(C(=O)NCc2ccsc2)cc1C#Cc1cn(C(C)C)c2ncnc(N)c12 | enzyme activity | 1 µM | activity vs control | 98% |
| Cc1ccc(NC(=O)c2ccc(C)c(C(F)(F)F)c2)cc1C#Cc1nn(C2CCC(O)CC2)c2ncnc(N)c12 (stereo not drawn) | cell-free assay | 10 µM | remaining signal | 92% |
| COc1cc(Cl)c(C(=O)N[C@@H](CN[C@H]2CC[C@@H](N)CC2)Cc2ccc(C#N)cc2)cc1-c1ccc(CN[C@H](C)c2ccc(C)cc2)o1 | enzyme activity | 1 µM | remaining activity | 93% |
| O=C(CSc1nc2nccnc2c(=O)n1CCc1ccccc1)Nc1ccccc1 | enzyme activity | 10 µM | inhibition | 93% |
| C=CC(=O)Nc1cc(Nc2nccc(Nc3cc(Cl)c(F)cc3C(C)(C)O)n2)c(OC)cc1N1CC[C@@H](N(C)C)C1 | enzyme activity | 1 µM | inhibition | -2% |
| Cc1cnc(NC2CCOCC2)nc1-n1cnc(C(=O)NC(CN)c2cc(F)cc(Cl)c2)c1 (stereo not drawn) | enzyme activity, radiometric | 1 µM | remaining activity | 100% |
| CN1CC(Oc2cnc(C#N)cc2-c2ccn3nc(NC(=O)C4CC4)cc3c2)C1 | enzyme activity | 1 µM | inhibition | -4% |
